From ChEMBL document CHEMBL5705901, “Exploiting selective BCL-2 family inhibitors to dissect cell survival dependencies and define improved strategies for cancer therapy” (Sci Transl Med, 2015)
Active and inactive are the calls of the source. No cut-off for these calls is given here.

Experiments:
[1] = molecular target: Apoptosis regulator Bcl-2 (Homo sapiens, UniProt P10415); assay: Binding affinity to Bcl-2 (unknown origin) assessed as dissociation constant incubated for 1 hrs by TR-FRET assay
Chain of Apoptosis regulator Bcl-2 (P10415 whole entry): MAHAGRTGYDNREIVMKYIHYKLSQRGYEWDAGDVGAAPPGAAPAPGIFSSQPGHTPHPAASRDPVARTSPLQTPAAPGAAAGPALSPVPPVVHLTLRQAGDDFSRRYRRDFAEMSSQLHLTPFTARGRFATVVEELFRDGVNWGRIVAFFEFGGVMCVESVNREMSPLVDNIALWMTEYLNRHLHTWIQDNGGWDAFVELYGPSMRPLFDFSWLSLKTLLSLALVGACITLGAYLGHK

[2] = system: MOLT-4; assay: Induction of apoptosis in human MOLT-4 cells assessed as cytochrome C release from mitochondria upto 500 nM incubated for 4 hrs by immunoblot analysis; format: functional, cell-based
Procedure, shortened: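 Molt-4 cells were treated for 4 h with increasing concentrations. Cytochrome c in the mitochondrial and cytosolic fractions was determined by immunoblotting.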

[3] = system: NCI-H1650; assay: Synergistic antitumor activity against human NCI-H1650 cells xenografted in SCID-bg mouse assessed as tumor growth delay at 25 mg/kg, po coadministered with docetaxel once daily for 14 days relative to control; format: functional; settings: time 14 day
Procedure, shortened: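 Xenografts dosed with oral inhibitor plus intravenous docetaxel. TGImax = 100(1 − Tv/Cv), from mean treated and control tumor volumes; TGD = 100(T/C − 1), from median times to reach 1 cm3. Group size 5 mice (NCI-H747, A549-FP3, EBC-1, OVCAR-5), 8 (NCI-H358), 10 (NCI-H1650).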

[4] = system: MDA-MB-231; assay: Antitumor activity against LC3 positive human MDA-MB-231 cells xenografted in SCID mouse assessed as tumor growth delay at 25 mg/kg, po administered daily for 14 days relative to control; format: functional; settings: time 14 day
Procedure, shortened: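 MDA-MB-231 LC3 metastatic breast cancer xenograft, 10 mice per group, with a vehicle control. Dosing: oral agent 25 mg/kg daily for 14 days; docetaxel 7.5 mg/kg iv once; combination gives both regimens. Mean tumor volumes tracked. TGImax = 100(1 − Tv/Cv) from mean treated vs control volumes. TGD = 100(T/C − 1) from median times to reach 1 cm3.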

[5] = system: NCI-H747; assay: Antitumor activity against human NCI-H747 cells xenografted in po dosed SCID-bg mouse assessed as maximum tumor growth inhibition relative to control; format: functional
[6] = system: A549; assay: Antitumor activity against 3 times passaged human A549 cells xenografted in po dosed SCID mouse assessed as tumor growth delay relative to control; format: functional
[7] = Toxicity in po dosed SCID-bg mouse assessed as tolerance; format: organism-based; settings: in vivo
[8] = system: EBC-1; assay: Antitumor activity against human EBC-1 cells xenografted in po dosed SCID-bg mouse assessed as maximum tumor growth inhibition relative to control; format: functional
[9] = system: HCC1569; assay: Synergistic antiproliferative activity against human HCC1569 cells assessed as reduction in cell viability by measuring bliss sum score incubated for 72 hrs in presence of docetaxel by CellTiter-Glo cell vaibility assay; format: functional
[10] = system: MDA-MB-361; assay: Synergistic antiproliferative activity against human MDA-MB-361 cells assessed as reduction in cell viability by measuring bliss sum score incubated for 72 hrs in presence of docetaxel by CellTiter-Glo cell vaibility assay; format: functional
[11] = system: DU-4475; assay: Synergistic antiproliferative activity against human DU-4475 cells assessed as reduction in cell viability by measuring bliss sum score incubated for 72 hrs in presence of docetaxel by CellTiter-Glo cell vaibility assay; format: functional
[12] = system: Hs-578T; assay: Synergistic antiproliferative activity against human Hs-578T cells assessed as reduction in cell viability by measuring bliss sum score incubated for 72 hrs in presence of docetaxel by CellTiter-Glo cell vaibility assay; format: functional
[13] = system: BT-20; assay: Synergistic antiproliferative activity against human BT-20 cells assessed as reduction in cell viability by measuring bliss sum score incubated for 72 hrs in presence of docetaxel by CellTiter-Glo cell vaibility assay; format: functional
[14] = system: NCI-H1299; assay: Synergistic antiproliferative activity against human NCI-H1299 cells assessed as reduction in cell viability by measuring bliss sum score incubated for 72 hrs in presence of docetaxel by CellTiter-Glo cell vaibility assay; format: functional
[15] = system: OVCAR-3; assay: Synergistic antiproliferative activity against human OVCAR-3 cells assessed as reduction in cell viability by measuring bliss sum score incubated for 72 hrs in presence of docetaxel by CellTiter-Glo cell vaibility assay; format: functional
[16] = system: EBC-1; assay: Antagonistic antiproliferative activity against human EBC-1 cells assessed as reduction in cell viability by measuring bliss sum score incubated for 72 hrs in presence of docetaxel by CellTiter-Glo cell vaibility assay; format: functional
[17] = system: MDA-MB-231; assay: Induction of apoptosis in LC3 positive human MDA-MB-231 cells assessed as accumulation of cells with sub-G0-G1 DNA content at 1 uM incubated for 48 hrs in presence of docetaxel by flow cytometric analysis; format: functional, cell-based
[18] = system: HCC1428; assay: Induction of apoptosis in human HCC1428 cells assessed as accumulation of cells with sub-G0-G1 DNA content at 1 uM incubated for 48 hrs in presence of docetaxel by flow cytometric analysis; format: functional, cell-based
[19] = system: HCC1500; assay: Induction of apoptosis in human HCC1500 cells assessed as accumulation of cells with sub-G0-G1 DNA content at 1 uM incubated for 48 hrs in presence of docetaxel by flow cytometric analysis; format: functional, cell-based
[20] = system: HCC1954; assay: Induction of apoptosis in human HCC1954 cells assessed as accumulation of cells with sub-G0-G1 DNA content at 1 uM incubated for 48 hrs in presence of docetaxel by flow cytometric analysis; format: functional, cell-based

With `Cc1c(-c2ccc(N3CCc4cccc(C(=O)Nc5nc6ccccc6s5)c4C3)nc2C(=O)O)cnn1CC12CC3CC(CC(C3)C1)C2` the Ki [1] was 6 nM, the Activity [2] was “Active” and the Activity [3] was 170%. For the same compound, the Activity [4] was 55%, the TGI [5] was 50% and the Activity [6] was 108%. The Activity [7] was “Non-Toxic” and the TGI [8] was 52%.

With `CN(C)CC#Cc1ccc(OCCCc2sc(N3CCc4cccc(C(=O)Nc5nc6ccccc6s5)c4C3)nc2C(=O)O)c(F)c1` [A-1155463] the Activity_index [9] was 185, the Activity_index [10] was 110 and the Activity_index [11] was 229. The Activity_index [12] was 62, the Activity_index [13] was 260 and the Activity_index [14] was 302. It also gave an Activity_index [15] of 683 and an Activity_index [16] of -103.

With `CC1(C)CCC(c2ccc(Cl)cc2)=C(CN2CCN(c3ccc(C(=O)NS(=O)(=O)c4ccc(N[C@H](CCN5CCOCC5)CSc5ccccc5)c(S(=O)(=O)C(F)(F)F)c4)cc3)CC2)C1` [NAVITOCLAX] the Activity [17] was “Active”, the Activity [18] was “Active” and the Activity [19] was “Active”. For the same compound, the Activity [20] was “Active”.
